Test [1] in a line: Inhibition of Escherichia coli MurD.
In a further test the test system is Escherichia coli. The test is described as follows: Inhibition of Escherichia coli MurD assessed as residual activity at 1 mM. In short, it runs like this:
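Radiolabel MurD assay: E. coli enzyme, 25 µM UMA plus 25 µM D-[14C]Glu, Tris-HCl pH 8.6, MgCl2, 5% DMSO, compound at 1 mM; 30 min at 37 °C, acid-quenched, reverse-phase HPLC with radioactivity detection. Activity expressed relative to an inhibitor-free assay; mean of two independent experiments.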

One may read the IC50 as the midpoint of a concentration-inhibition curve. The low end stands for greater potency in that assay, the high end for weaker potency in that assay. Take `CCCCOc1ccc2ccc(S(=O)(=O)N[C@H](CCC(=O)O)C(=O)O)cc2c1`: the midpoint of inhibition in test [1], the IC50, lay at 180 µM.

Turning to `CCCCOc1ccc(S(=O)(=O)N[C@H](CCC(=O)O)C(=O)O)c2ccccc12`, in test [1], the IC50 is more than 1000 µM.

In test [1], `CCCCOc1ccc2cc(C(=O)N[C@H](CCC(=O)O)C(=O)O)ccc2c1` yielded an IC50 of more than 1000 µM.

In test [1], `COc1ccc2cc(S(=O)(=O)N[C@H](CCC(=O)O)C(=O)O)ccc2c1` displayed an IC50 of 590 µM.

Take `COc1cc(C#N)ccc1COc1ccc2cc(S(=O)(=O)N[C@H](CCC(=O)O)C(=O)O)ccc2c1`: the IC50 in test [1] was determined as 100 µM.

On to `O=C(O)CCCOc1ccc2cc(S(=O)(=O)N[C@H](CCC(=O)O)C(=O)O)ccc2c1`, for which, in test [1], the IC50 is more than 1000 µM.

As to `O=C(O)CC[C@@H](NC(=O)CN1C(=O)c2ccccc2C1=O)C(=O)O`, in the test with Escherichia coli, the Activity turned out to be 92%.

`CCCCOc1cccc2c(S(=O)(=O)N[C@H](CCC(=O)O)C(=O)O)cccc12`: in test [1], the IC50 is more than 1000 µM.

Take `O=C(O)CC[C@@H](NC(=O)COc1ccc2ccccc2c1)C(=O)O`: the Activity in the test on Escherichia coli was 76%.

In the case of `O=C(O)CC[C@@H](NS(=O)(=O)c1ccc(-c2ccccc2)cc1)C(=O)O`, the Activity in the test with Escherichia coli came to 43%. In addition, the IC50 in test [1] was 1720 µM.

As for `O=C(O)CC[C@@H](NS(=O)(=O)c1ccc2cc(OCc3ccccc3)ccc2c1)C(=O)O`, half-maximal inhibition in test [1] (IC50) was put at 239 µM.

Consider `O=C(O)CC[C@@H](NC(=O)CCc1cccc(O)c1)C(=O)O`, for which the Activity in the test with Escherichia coli came out at 81%.

As to `O=C(O)CC[C@@H](NS(=O)(=O)Cc1ccccc1)C(=O)O`, in the test on Escherichia coli, the Activity was determined as 84%.

Consider `CCOC(=O)COc1ccc2cc(S(=O)(=O)N[C@H](CCC(=O)O)C(=O)O)ccc2c1`, for which, in test [1], the IC50 was determined as 192 µM.

In turn, `CCCCOc1ccc2cc(S(=O)(=O)NCC(=O)O)ccc2c1` returned an IC50 in test [1] of more than 2000 µM.

`CCCCCCOc1ccc2cc(S(=O)(=O)N[C@H](CCC(=O)O)C(=O)O)ccc2c1` displayed an IC50 in test [1] of 176 µM.

`O=C(O)CC[C@@H](NS(=O)(=O)c1ccc2cc(OCCCc3ccccc3)ccc2c1)C(=O)O` came in with an IC50 in test [1] of 132 µM.

Take `O=C(O)CC[C@@H](NS(=O)(=O)Cc1ccc(F)cc1Cl)C(=O)O`: the Activity with Escherichia coli came to 86%.

Regarding `CCCOc1ccc2cc(S(=O)(=O)N[C@H](CCC(=O)O)C(=O)O)ccc2c1`, the IC50 in test [1] turned out to be 305 µM.

Take `O=C(O)CC[C@@H](NC(=O)/C=C/c1ccccc1)C(=O)O`: the Activity in the test with Escherichia coli was determined as 91%.

`CCCCOc1ccc2cc(CN[C@H](CCC(=O)O)C(=O)O)ccc2c1`: the IC50 in test [1] was more than 1000 µM.

`CC(=O)Nc1ccc(S(=O)(=O)N[C@H](CCC(=O)O)C(=O)O)cc1`: the Activity with Escherichia coli was found to be 79%.

With `C[C@@H](CS(=O)(=O)N[C@H](CCC(=O)O)C(=O)O)S(=O)(=O)c1ccc2ccccc2c1`, the Activity with Escherichia coli stood at 75%. For the same compound, the IC50 in test [1] is more than 2000 µM.

Regarding `Cc1ccc(S(=O)(=O)N[C@H](CCC(=O)O)C(=O)O)cc1`, the Activity with Escherichia coli is 66%.

`CCCCOc1ccc2cc(S(=O)(=O)N[C@H](CCC(=O)O)C(=O)O)ccc2c1` registered an IC50 in test [1] of 280 µM.

Regarding `O=C(O)CC[C@@H](NS(=O)(=O)c1ccc2cc(OC3CCCC3)ccc2c1)C(=O)O`, the IC50 in test [1] came out at 400 µM.

In test [1], `CCCCOc1ccc2cc(S(=O)(=O)NCCCC(=O)O)ccc2c1` came in with an IC50 of more than 2000 µM.

Consider `O=C(O)CC[C@@H](NS(=O)(=O)c1ccc2cc(OCC(=O)O)ccc2c1)C(=O)O`, for which the IC50 in test [1] was found to be 630 µM.

With `O=C(O)CC[C@@H](NC(=O)C1Oc2ccccc2NC1=O)C(=O)O` (stereo partly specified), the Activity with Escherichia coli came out at 54%.

`O=C(O)CC[C@@H](NS(=O)(=O)c1ccc2ccccc2c1)C(=O)O`: in the test on Escherichia coli, the Activity was found to be 35%. In addition, the IC50 in test [1] was found to be 810 µM.

Compound `CCCCOc1ccc2cc(S(=O)(=O)N[C@H](CCC(=O)OC)C(=O)OC)ccc2c1` registered an IC50 in test [1] of more than 2000 µM.

Compound `CCCCOc1ccc2cc(S(=O)(=O)N(C)[C@H](CCC(=O)O)C(=O)O)ccc2c1` had an IC50 in test [1] of more than 1000 µM.

The compound `CCCCOc1ccc2cc(S(=O)(=O)N[C@@H](CCC(=O)O)C(=O)O)ccc2c1` yielded an IC50 in test [1] of 710 µM.

(Values after ChEMBL document CHEMBL1140221, “Novel naphthalene-N-sulfonyl-D-glutamic acid derivatives as inhibitors of MurD, a key peptidoglycan biosynthesis enzyme” (J Med Chem, 2008).)
